TLR4 MyD88 comp: TLR4-MyD88 interaction inhibition in cells; inhibition, % at 8.4 µM; HeLa CL3-4 TLR4/MyD88 BLA complementation, FRET ratio; O00206+Q99836; AID 861; hit rate 0.18% among 200,000; in the data active means inhibition above about 25%
NTR1 ag: agonists of human neurotensin receptor NTR1. P30989. NTR1-U2OS beta-arrestin-GFP spot imaging, agonist mode. activation, % at 20 µM. hit rate 0.17% among 330,000. AID 493036;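 active means activation at or above 40% of the spot to cytoplasm intensity ratio, with at least 20 cells analyzed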
TLR9-MyD88 inh: blocks human TLR9 binding to MyD88 | inhibition, % at 4.98 µM | Q9NR96+Q99836 | hit rate 0.21% among 340,000 | CHO BLA complementation TLR9-MyD88, CCF4 FRET ratio;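 active means inhibition above the mean over all tested compounds plus 3 SD, cut at about 21% in these data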
NOD2 RIPK2 PPI: inhibitors of human NOD2-RIPK2 interaction | inhibition, % at 4.98 µM | O43353 | AID 624267 | hit rate 0.38% among 360,000 | CHO BLA complementation NOD2-RIPK2, CCF4 ratio; in the data active means inhibition above about 21%
Target sequence (O43353 whole entry, looked up): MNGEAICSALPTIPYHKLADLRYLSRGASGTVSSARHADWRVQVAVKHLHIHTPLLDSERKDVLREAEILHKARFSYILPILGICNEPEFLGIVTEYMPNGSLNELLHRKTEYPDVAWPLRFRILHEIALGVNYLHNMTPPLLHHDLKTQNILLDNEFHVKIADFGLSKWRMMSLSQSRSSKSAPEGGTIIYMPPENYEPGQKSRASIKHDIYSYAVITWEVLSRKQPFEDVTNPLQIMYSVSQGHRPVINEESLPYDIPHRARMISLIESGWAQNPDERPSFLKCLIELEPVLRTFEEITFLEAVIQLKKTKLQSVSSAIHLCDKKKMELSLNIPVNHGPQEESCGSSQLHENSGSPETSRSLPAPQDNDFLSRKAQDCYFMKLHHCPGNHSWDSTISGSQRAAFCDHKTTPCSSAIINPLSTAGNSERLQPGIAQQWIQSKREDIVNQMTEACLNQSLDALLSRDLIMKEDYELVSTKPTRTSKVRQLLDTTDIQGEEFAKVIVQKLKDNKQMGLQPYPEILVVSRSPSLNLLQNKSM
MC4R barr agon: activates human MC4R beta-arrestin recruitment. P32245. U2OS MC4R beta-arrestin complementation, luminescence; percent of melanotan II response, DMSO zero. activation, % at 8.9 µM. hit rate 0.98% among 360,000. AID 540308;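 active means activation above a per-plate cutoff, the mean activation of sample wells on that plate plus 3 SD, cut at about 8% in these data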
MC4R antagonist: human MC4R antagonism in cAMP assay; P32245; MC4R-expressing cells, MTII-stimulated cAMP, LANCE TR-FRET; inhibition, % at 6.5 µM; hit rate 0.48% among 360,000;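 active means inhibition above its plate's cutoff, the mean of tested wells on that plate plus 3 SD, cut at about 29% in these data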
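system = U2OS cells with stable human MC4R expression | also added = Melanotan II challenge after compound preincubation | dosing = one concentration, 6.5 µM nominal | incubation = compound 30 min, challenge 1 h, detection 1 h | measured by = TR-FRET with Eu-cAMP and labeled anti-cAMP, 671 nm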
TLR4-MyD88 conf: confirmation of human TLR4-MyD88 binding inhibitors | HeLa CL3-4 BLA complementation, CCF4 FRET ratio | inhibition, % at 8.4 µM | hit rate 50% among 350 | shares compounds with TLR4 MyD88 comp;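 active means mean inhibition across three repeat runs above about 25% carried over from the earlier screen, limit read from the data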
BLA inh HeLa: counter-screen for TLR4-MyD88 inhibitors: beta-lactamase reporter inhibitors. shares compounds with TLR4 MyD88 comp. hit rate 63% among 350. AID 1237. inhibition, % at 8.4 µM. HeLa BLA reporter, CCF4 FRET ratio;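 active means mean inhibition over three repeats above about 26% taken from the earlier screen, limit read from the data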;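 further: HeLa cells stably expressing beta-lactamase reporter as counterscreen for TLR4-MyD88 inhibitors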
TLR9-MyD88 cf: confirmation of human TLR9-MyD88 binding inhibitors; shares compounds with TLR9-MyD88 inh; CHO TLR9/MyD88 BLA complementation, CCF4 FRET ratio; inhibition, % at 4.98 µM; hit rate 51% among 680; AID 540250;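 active means mean inhibition across three repeats above about 21% taken from the earlier screen, limit read from the data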;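 further: blue over green emission ratio reports constitutive TLR9 MyD88 association via BLA complementation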
BLA counter-1: beta-lactamase reporter inhibition, counter-screen artifact | CHO-BLA cells, CCF4 FRET ratio, BLA reporter | shares compounds with TLR9-MyD88 inh | inhibition, % at 4.98 µM | hit rate 7% among 680;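 active means mean inhibition above a 50% cutoff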;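 further: counterscreen of TLR9-MyD88 hits on CMV-driven BLA in CHO-K1 cells; higher means less blue over green ratio so more BLA blockade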
TLR9 CHO tox: CHO cell toxicity counter-screen for TLR9-MyD88 inhibitors; hit rate 39% among 680; AID 588336; inhibition, % at 4.98 µM; TLR9-MyD88 CHO cells cytotoxicity, luminescence; shares compounds with TLR9-MyD88 inh; in the data active means inhibition above about 11%
U2OS cAMP counter: U2OS forskolin cAMP inhibition counter-screen | hit rate 26% among 1,600 | shares compounds with MC4R antagonist | parental U2OS, LANCE TR-FRET | inhibition, % at 6.5 µM;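 active means mean inhibition over triplicates above the low-control well mean plus 3 SD, set per campaign, cut at about 13% in these data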;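 further: signal is single emission at 671 nm which falls as cellular cAMP rises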
MC4R cAMP antag: human MC4R cAMP antagonism confirmation; shares compounds with MC4R antagonist; MC4R-expressing cells, MTII-stimulated cAMP, TR-FRET; inhibition, % at 6.5 µM; hit rate 27% among 1,600; AID 602195; in the data active means inhibition above about 29%
NOD2-RIPK2 conf: confirmation of human NOD2-RIPK2 interaction inhibitors | shares compounds with NOD2 RIPK2 PPI | CHO cells, NOD2-RIPK2 BLA complementation, CCF4 FRET | inhibition, % at 4.98 µM | hit rate 70% among 1,200 | AID 624370;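 active means mean inhibition across replicates above a set limit taken from the earlier primary screen, cut at about 21% in these data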
BLA counter-2: hits BLA reporter in NOD2-RIPK2 inhibitor counterscreen; shares compounds with NOD2 RIPK2 PPI; CHO BLA reporter, CCF4 FRET ratio; inhibition, % at 4.98 µM; hit rate 57% among 1,200;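 active means mean inhibition above the low-control mean inhibition plus three low-control SD, cut at about 11% in these data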
A number is an active result; n = inactive; x = no result given. Shown are actives, neighbours in structure and some others; about 1.9% of the full set was active somewhere.

SMILES	TLR4 MyD88 comp	NTR1 ag	TLR9-MyD88 inh	NOD2 RIPK2 PPI	MC4R barr agon	MC4R antagonist	TLR4-MyD88 conf	BLA inh HeLa	TLR9-MyD88 cf	BLA counter-1	TLR9 CHO tox	others
CCNC(=O)C1(C)CCCN1C(=O)c1ccc(C#N)cc1 (stereo not drawn)	x	x	x	n	n	n	x	x	x	x	x
COc1ccc(/C=C2\COc3ccccc3C2=O)cc1OC	n	n	n	n	n	n	x	x	x	x	x
CC1(C)CC(=O)C(C(C2=C(O)CC(C)(C)CC2=O)c2cccs2)C(=O)C1 (stereo not drawn)	25	n	n	n	n	30	n	n	x	x	x	U2OS cAMP counter=n;MC4R cAMP antag=n
Cc1cccc(CC(=O)NCC(=O)NCc2cc(=O)n(C)c(=O)n2C)c1	x	n	n	n	n	n	x	x	x	x	x
O=C(COC(=O)c1ccncc1)NCc1ccccc1	n	n	n	n	n	n	x	x	x	x	x
Cc1ccc(NC(=O)/C(C#N)=C/c2cn(CC(=O)NCc3ccco3)c3ccccc23)cc1C	60	n	36	n	n	n	54	80	n	n	28
Fc1ccc(C2=CC(c3ccc(Br)o3)n3ncnc3N2)cc1 (stereo not drawn)	28	x	25	22	n	n	n	26	n	n	n
OCCNc1c2ccccc2nc2c(F)c(F)c(F)c(F)c12	69	x	32	n	n	n	84	107	43	n	82
O=[N+]([O-])c1ccc(N/N=C\c2ccccc2OCc2ccccc2)cc1	28	n	31	n	n	n	n	50	22	n	n
CCCCOC(=O)c1ccc(NC(=O)COC(=O)c2ccc3ncsc3c2)cc1	x	n	n	n	n	n	x	x	x	x	x
O=S(=O)(c1cccc(Cl)c1)N1CN(CC2CCCO2)c2nc3ccccc3nc21 (stereo not drawn)	x	n	n	n	n	n	x	x	x	x	x
COC(=O)c1cc(OC)c(OC)cc1NC(=O)c1csc(C)c1	x	n	n	n	n	n	x	x	x	x	x
O=C(O)c1ccccc1-c1ccc(/C=C/c2cc(C(F)(F)F)[nH]c(=O)n2)o1	26	n	39	n	n	n	n	33	25	n	n
Cn1c(=O)c(NC2CCCCC2)c2c3c(cccc31)C(=O)c1ccccc1-2	48	n	22	n	n	n	n	49	n	n	n
COc1ccc(C(=O)c2sc3nc(-c4ccccc4)ccc3c2N)cc1OC	36	n	33	n	n	n	38	57	43	n	n
C/C(=N\Nc1ccc([N+](=O)[O-])cc1)c1cc2ccccc2o1	60	n	58	57	n	n	54	87	44	n	n	NOD2-RIPK2 conf=67;BLA counter-2=72
C#CCNC(=O)C1=C[C@@H](C)C[C@@H](OCc2ccc(CO)cc2)O1	n	n	n	n	n	n	x	x	x	x	x
S=c1sc2c(Cl)ncnc2n1-c1ccccc1	52	x	29	54	n	n	47	26	26	n	25
CC(=O)Nc1sc(/C(C#N)=C\c2cccc(Cl)c2)nc1-c1ccc(C)cc1	31	x	32	n	n	n	86	112	80	81	n
CCNC1=C(Cl)C(=O)c2ccccc2C1=O	n	n	n	n	n	n	x	x	x	x	x
CCOCCCNC(=O)C1CCCN(S(=O)(=O)c2cccc3nsnc23)C1 (stereo not drawn)	x	n	n	n	n	n	x	x	x	x	x
CCOC(=O)/C(=N\Nc1ccccc1Cl)N1CCN(C)CC1	n	n	n	n	n	n	x	x	x	x	x
C/C(=N\Nc1ccc([N+](=O)[O-])cc1)c1ccc2c(c1)OCO2	32	n	32	23	n	n	35	60	28	n	n	NOD2-RIPK2 conf=n;BLA counter-2=25
Cc1cccc(NC2=Nc3ccccc3N3C2=Nc2c(c(C)nn2-c2ccccc2)C3c2ccc(O)c(O)c2)c1 (stereo not drawn)	62	n	30	n	n	n	52	85	47	55	n
Cc1ccc(C(=O)COC(=O)COc2ccccc2[N+](=O)[O-])s1	x	n	n	n	n	n	x	x	x	x	x
SMILES	TLR4 MyD88 comp	NTR1 ag	TLR9-MyD88 inh	NOD2 RIPK2 PPI	MC4R barr agon	MC4R antagonist	TLR4-MyD88 conf	BLA inh HeLa	TLR9-MyD88 cf	BLA counter-1	TLR9 CHO tox	others
COc1cccc(NC(=O)C2CC2(c2cccc(OC)c2)c2cccc(OC)c2)c1 (stereo not drawn)	n	n	n	n	n	n	x	x	x	x	x
CCN(CC)c1ccc(/C=C(/C#N)c2nc3ccc(C)cc3[nH]2)c(OC(C)C)c1	35	n	23	34	n	n	n	36	21	n	n
COc1ccc(CS(=O)(=O)/C(Cl)=C(/Cl)C(=O)Nc2ccc(OC)nc2)cc1	25	n	31	73	n	44	n	n	32	n	100	U2OS cAMP counter=33;MC4R cAMP antag=37
CN(C)C(=O)c1cccc(-c2cc(NC=O)c3ncc(-c4ccc(F)c(Cl)c4)n3c2)c1	x	x	x	n	n	n	x	x	x	x	x
CCOC(=O)/C(=C\c1cccnc1)C(=O)c1cc(C(C)=O)c(Nc2ccccc2)s1	49	n	41	89	n	n	53	41	49	n	98
CC(C)(C)C(=O)Cn1ncc(Cl)c(Cl)c1=O	n	x	n	n	n	n	x	x	x	x	x

Source: PubChem BioAssay (several laboratories)
